According to ChEMBL document CHEMBL1152203, “New jasmonate analogues as potential anti-inflammatory agents” (Bioorg Med Chem, 2008):
The source made the active and inactive calls. No cut-off for these calls is given here.

What was measured:
RAW264.7 [1] = assay: Antiinflammatory activity in LPS-stimulated mouse RAW264.7 cells assessed as inhibition of TNFalpha production after 24 hrs by ELISA; type: functional, cell-based
How it was run: (§1)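 RAW264.7 cells at 1.5 × 10^5 cells/mL, pre-incubated 18 h in 24-well plates, then stimulated with LPS (1 µg/mL) alone or with test samples for 24 h. Samples dissolved in EtOH diluted with DMEM, solvent ≤0.1% final. NO in supernatant by Griess reagent (10 min, room temperature, light protected, absorbance 540 nm); IL-6 and TNF-α by ELISA. Mean ± SD.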

RAW264.7 [2] = assay: Antiinflammatory activity in LPS-stimulated mouse RAW264.7 cells assessed as inhibition of NO production at 12.5 uM after 24 hrs by Griess reagent method; type: functional, cell-based; how it was run: as §1
RAW264.7 [3] = assay: Antiinflammatory activity in LPS-stimulated mouse RAW264.7 cells assessed as inhibition of NO production at 25 uM after 24 hrs by Griess reagent method; type: functional, cell-based
How it was run: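 Test samples at 12.5 and 25.0 µM with LPS (1 µg/mL) on RAW264.7 cells (1.5 × 10^5 cells/mL) for 24 h. NO read by Griess method, IL-6 and TNF-α by ELISA. Means ± SD of triplicate experiments.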

RAW264.7 [4] = assay: Antiinflammatory activity in LPS-stimulated mouse RAW264.7 cells assessed as inhibition of NO production after 24 hrs by Griess reagent method; type: functional, cell-based; how it was run: as §1
RAW264.7 [5] = assay: Antiinflammatory activity in LPS-stimulated mouse RAW264.7 cells assessed as inhibition of IL6 production at 12.5 uM after 24 hrs by ELISA; type: functional, cell-based; how it was run: as §1
RAW264.7 [6] = assay: Antiinflammatory activity in LPS-stimulated mouse RAW264.7 cells assessed as inhibition of IL6 production at after 24 hrs by ELISA; type: functional, cell-based; how it was run: as §1
RAW264.7 [7] = assay: Antiinflammatory activity in LPS-stimulated mouse RAW264.7 cells assessed as inhibition of TNFalpha production at 12.5 uM after 24 hrs by ELISA; type: functional, cell-based; how it was run: as §1
RAW264.7 [8] = assay: Antiinflammatory activity in LPS-stimulated mouse RAW264.7 cells assessed as inhibition of NO production at 6.25 uM after 24 hrs by Griess reagent method; type: functional, cell-based
How it was run: (§2)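 NO series at 3.12, 6.25 and 12.5 µM: RAW264.7 cells (1.5 × 10^5 cells/mL) co-treated with LPS (1 µg/mL) for 24 h; nitrite by Griess reagent. Means ± SD of triplicate experiments.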

RAW264.7 [9] = assay: Antiinflammatory activity in LPS-stimulated mouse RAW264.7 cells assessed as inhibition of NO production at 10 uM after 24 hrs by Griess reagent method; type: functional, cell-based
How it was run: (§3)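 Samples and prostaglandin references tested at 10 and 30 µM alongside LPS (1 µg/mL) in RAW264.7 cells (1.5 × 10^5 cells/mL), 24 h; NO by Griess reagent. Triplicate experiments, means ± SD.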

RAW264.7 [10] = assay: Cytotoxicity against LPS-stimulated mouse RAW264.7 cells at 12.5 uM after 24 hrs by MTT assay; type: cell-based; settings: raw264.7, 24 h
How it was run: (§4)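 Viability of RAW264.7 cells (1.5 × 10^5 cells/mL) after 24 h exposure to LPS (1 µg/mL) plus test sample, by MTT. MTT added for 4 h, formazan dissolved in DMSO, absorbance 540 nm. Means ± SD of duplicate (50, 100 µM) or triplicate (other concentrations) experiments.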

RAW264.7 [11] = assay: Cytotoxicity against LPS-stimulated mouse RAW264.7 cells at 3.12 uM after 24 hrs by MTT assay; type: cell-based; settings: raw264.7, 24 h; how it was run: as §4
RAW264.7 [12] = assay: Cytotoxicity against LPS-stimulated mouse RAW264.7 cells at 25 uM after 24 hrs by MTT assay; type: cell-based; settings: raw264.7, 24 h; how it was run: as §4
RAW264.7 [13] = assay: Antiinflammatory activity in LPS-stimulated mouse RAW264.7 cells assessed as inhibition of NO production at 30 uM after 24 hrs by Griess reagent method; type: functional, cell-based; how it was run: as §3
RAW264.7 [14] = assay: Cytotoxicity against LPS-stimulated mouse RAW264.7 cells at 10 uM after 24 hrs by MTT assay; type: cell-based; settings: raw264.7, 24 h; how it was run: as §4
RAW264.7 [15] = assay: Antiinflammatory activity in LPS-stimulated mouse RAW264.7 cells assessed as inhibition of NO production at 3.12 uM after 24 hrs by Griess reagent method; type: functional, cell-based; how it was run: as §2
RAW264.7 [16] = assay: Cytotoxicity against LPS-stimulated mouse RAW264.7 cells at 6.25 uM after 24 hrs by MTT assay; type: cell-based; settings: raw264.7, 24 h; how it was run: as §4
RAW264.7 [17] = assay: Antiinflammatory activity in LPS-stimulated mouse RAW264.7 cells assessed as inhibition of NO production at 50 uM after 24 hrs by Griess reagent method; type: functional, cell-based
How it was run: (§5)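 Conditions used at 50 and 100 µM: RAW264.7 cells (1.5 × 10^5 cells/mL) stimulated with LPS (1 µg/mL) alone or with samples for 24 h. Supernatant NO measured by Griess reagent, absorbance 540 nm; IL-6 and TNF-α by ELISA. Means ± SD of duplicate experiments; blank and LPS-only controls.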

RAW264.7 [18] = assay: Cytotoxicity against LPS-stimulated mouse RAW264.7 cells at 50 uM after 24 hrs by MTT assay; type: cell-based; settings: raw264.7, 24 h; how it was run: as §4
RAW264.7 [19] = assay: Antiinflammatory activity in LPS-stimulated mouse RAW264.7 cells assessed as inhibition of NO production at 100 uM after 24 hrs by Griess reagent method; type: functional, cell-based; how it was run: as §5
RAW264.7 [20] = assay: Antiinflammatory activity in LPS-stimulated mouse RAW264.7 cells assessed as inhibition of IL6 production at 50 uM after 24 hrs by ELISA; type: functional, cell-based; how it was run: as §1
RAW264.7 [21] = assay: Antiinflammatory activity in LPS-stimulated mouse RAW264.7 cells assessed as inhibition of TNFalpha production at 50 uM after 24 hrs by ELISA; type: functional, cell-based; how it was run: as §5
RAW264.7 [22] = assay: Cytotoxicity against LPS-stimulated mouse RAW264.7 cells at 100 uM after 24 hrs by MTT assay; type: cell-based; settings: raw264.7, 24 h; how it was run: as §4

Row | Structure (SMILES) | Activity (RAW264.7 [1]) | Activity (RAW264.7 [2]) | Activity (RAW264.7 [3]) | Activity (RAW264.7 [4]) | Activity (RAW264.7 [5]) | Activity (RAW264.7 [6]) | Activity (RAW264.7 [7]) | also measured
1 | CCCCCC1C(=O)C=CC1CC(=O)O (configuration not stated) | Dose-dependent effect | Active | Active | Dose-dependent effect | Active | Dose-dependent effect | Active | 
2 | CCCCCC1C(=O)C(Br)=CC1CC(=O)OC (configuration not stated) | Dose-dependent effect |  |  | Dose-dependent effect |  | Dose-dependent effect |  | Activity (RAW264.7 [8]): Active; Activity (RAW264.7 [9]): Active; Activity (RAW264.7 [10]): Toxic; Activity (RAW264.7 [11]): Non-toxic; Activity (RAW264.7 [12]): Toxic; Activity (RAW264.7 [13]): Active; Activity (RAW264.7 [14]): Toxic; Activity (RAW264.7 [15]): Active; Activity (RAW264.7 [16]): Non-toxic
3 | CC/C=C\CC1C(=O)C(I)=CC1CC(=O)OC (configuration not stated) | Dose-dependent effect |  |  | Dose-dependent effect |  | Dose-dependent effect |  | 
4 | CCCCCC1C(=O)C=CC1CC(=O)OC (configuration not stated) | Dose-dependent effect |  |  | Dose-dependent effect |  | Dose-dependent effect |  | 
5 | CC/C=C\CC1C(=O)C(Br)=CC1CC(=O)OC (configuration not stated) | Dose-dependent effect |  |  | Dose-dependent effect |  | Dose-dependent effect |  | Activity (RAW264.7 [8]): Active; Activity (RAW264.7 [9]): Active; Activity (RAW264.7 [10]): Toxic; Activity (RAW264.7 [11]): Non-toxic; Activity (RAW264.7 [12]): Toxic; Activity (RAW264.7 [13]): Active; Activity (RAW264.7 [14]): Toxic; Activity (RAW264.7 [15]): Active; Activity (RAW264.7 [16]): Non-toxic
6 | CC/C=C\CC1C(=O)C=CC1CC(=O)O (configuration not stated) | Dose-dependent effect | Active | Active | Dose-dependent effect | Active | Dose-dependent effect | Active | 
7 | CC/C=C\CC1C(=O)C(C#N)=CC1CC(=O)OC (configuration not stated) |  |  |  |  |  |  |  | Activity (RAW264.7 [17]): Active; Activity (RAW264.7 [18]): Toxic; Activity (RAW264.7 [19]): Active; Activity (RAW264.7 [20]): Active; Activity (RAW264.7 [21]): Active; Activity (RAW264.7 [22]): Toxic
8 | CCCCCC1C(=O)C=CC1CC(=O)NC(C)C (configuration not stated) | Dose-dependent effect | Active | Active | Dose-dependent effect | Active | Dose-dependent effect | Active | 
9 | CCCCCC1C(=O)C=CC1CC(=O)NCCO (configuration not stated) | Dose-dependent effect | Active | Active | Dose-dependent effect | Active | Dose-dependent effect | Active | 
10 | CCCCCC1C(=O)C(Cl)=CC1CC(=O)OC (configuration not stated) | Dose-dependent effect |  | Active | Dose-dependent effect |  | Dose-dependent effect |  | Activity (RAW264.7 [9]): Active; Activity (RAW264.7 [13]): Active
11 | CC/C=C\CC1C(=O)C(Cl)=CC1CC(=O)O (configuration not stated) | Dose-dependent effect | Active | Active | Dose-dependent effect | Active | Dose-dependent effect | Active | 
12 | CCCCCC1C(=O)C(Cl)=CC1CC(=O)O (configuration not stated) | Dose-dependent effect | Active | Active | Dose-dependent effect | Active | Dose-dependent effect | Active | 
13 | CC/C=C\CC1C(=O)C(C(=O)OC)=CC1CC(=O)OC (configuration not stated) |  |  |  |  |  |  |  | Activity (RAW264.7 [17]): Active; Activity (RAW264.7 [18]): Toxic; Activity (RAW264.7 [19]): Active; Activity (RAW264.7 [20]): Active; Activity (RAW264.7 [21]): Active; Activity (RAW264.7 [22]): Toxic
14 | CCCCCC1C(=O)C(I)=CC1CC(=O)OC (configuration not stated) | Dose-dependent effect |  |  | Dose-dependent effect |  | Dose-dependent effect |  | 
15 | CC/C=C\CC1C(=O)C=CC1CC(=O)OC (configuration not stated) | Dose-dependent effect | Active | Active | Dose-dependent effect | Active | Dose-dependent effect | Active | Activity (RAW264.7 [17]): Active; Activity (RAW264.7 [18]): Toxic; Activity (RAW264.7 [19]): Active; Activity (RAW264.7 [20]): Active; Activity (RAW264.7 [21]): Active; Activity (RAW264.7 [22]): Toxic
16 | CC/C=C\CC1C(=O)CCC1CC(=O)OC (configuration not stated) [METHYL JASMONATE] |  |  |  |  |  |  |  | Activity (RAW264.7 [17]): Active; Activity (RAW264.7 [18]): Toxic; Activity (RAW264.7 [19]): Active; Activity (RAW264.7 [20]): Active; Activity (RAW264.7 [21]): Active; Activity (RAW264.7 [22]): Toxic
17 | CC/C=C\CC1C(=O)C(Cl)=CC1CC(=O)OC (configuration not stated) | Dose-dependent effect |  | Active | Dose-dependent effect |  | Dose-dependent effect |  | Activity (RAW264.7 [9]): Active; Activity (RAW264.7 [13]): Active
18 | CC/C=C\CC1C(=O)C=CC1CC(=O)NCCO (configuration not stated) | Dose-dependent effect | Active | Active | Dose-dependent effect | Active | Dose-dependent effect | Active | 
19 | CC/C=C\CC1C(=O)C=CC1CC(=O)NC(C)C (configuration not stated) | Dose-dependent effect | Active | Active | Dose-dependent effect | Active | Dose-dependent effect | Active | 
